Activity calls are given as the source filed them. No cut-off for these calls is given here.
Columns and labels:
Mus musculus [1] = assay: Induction of IL2 secretion in BALB/c mouse serum at 2 ug, iv after 2 hrs relative to control; assay type: functional
Summary of the method: (§1)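 BALB/c mice received an i.v. injection of 100 μl of glycolipid diluted to 20 μg/ml in saline from DMSO stock, with 1% DMSO as vehicle. Serum cytokines/chemokines were measured at 2 and 18 h after injection.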

[2] = Induction of IFN-gamma secretion in human CD161+ CD3+ NKT cells at 10 ug/ml after 18 hrs relative to basal level; assay type: functional
Summary of the method: (§2)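 Human Vα24i NKT cell lines were expanded for 10 days on irradiated (3,000 rad) autologous immature DCs with 10 units/ml IL-2. The cells (1 × 10^5) were cocultured with 5 × 10^4 irradiated immature CD14+ DCs plus glycolipid at 10 μg/ml. Supernatants were collected at 18 h and read on a 22-plex Luminex bead panel. Triplicates, mean ± SD.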

[3] = Induction of IL6 secretion in human CD161+ CD3+ NKT cells at 10 ug/ml after 18 hrs relative to basal level; assay type: functional; summary of the method: as §2
Mus musculus [4] = assay: Induction of IL3 secretion in BALB/c mouse serum at 2 ug, iv after 2 hrs relative to control; assay type: functional; summary of the method: as §1
[5] = Induction of RANTES secretion in human CD161+ CD3+ NKT cells at 10 ug/ml after 18 hrs relative to basal level; assay type: functional; summary of the method: as §2
4T1 = assay: Antitumor activity in mouse 4T1 cells xenografted BALB/c mouse assessed as suppression of tumor growth at 2 ug, iv; assay type: functional, cell-based
Summary of the method: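 BALB/c mice (n = 6) were inoculated s.c. with 4T1 breast cancer cells. From day 3 they were treated i.v. with glycolipid or vehicle twice weekly for 4 weeks. Tumor volume was recorded every 3 days for 1 month, and survival was monitored up to 54 days.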

[6] = Induction of IL13 secretion in human CD161+ CD3+ NKT cells at 10 ug/ml after 18 hrs relative to basal level; assay type: functional; summary of the method: as §2
[7] = Induction of IL15 secretion in human CD161+ CD3+ NKT cells at 10 ug/ml after 18 hrs relative to basal level; assay type: functional; summary of the method: as §2
Mus musculus [8] = assay: Induction of MIPbeta secretion in BALB/c mouse serum at 2 ug, iv after 2 hrs relative to control; assay type: functional; summary of the method: as §1
Mus musculus [9] = assay: Induction of IL6 secretion in BALB/c mouse serum at 2 ug, iv after 2 hrs relative to control; assay type: functional; summary of the method: as §1
[10] = Induction of IL4 secretion in human CD161+ CD3+ NKT cells at 10 ug/ml after 18 hrs relative to basal level; assay type: functional; summary of the method: as §2
[11] = Induction of IL12p70 secretion in human CD161+ CD3+ NKT cells at 10 ug/ml after 18 hrs relative to basal level; assay type: functional; summary of the method: as §2
[12] = Induction of IL2 secretion in human CD161+ CD3+ NKT cells at 10 ug/ml after 18 hrs relative to basal level; assay type: functional; summary of the method: as §2
Mus musculus [13] = assay: Induction of IL12p40 secretion in BALB/c mouse serum at 2 ug, iv after 18 hrs relative to control; assay type: functional; summary of the method: as §1
Mus musculus [14] = assay: Increase in CD8/CD4 T cell ratio in BALB/c mouse at 2 ug, iv after 72 hrs by flow cytometry; assay type: functional, organism-based
[15] = Induction of TNFalpha secretion in human CD161+ CD3+ NKT cells at 10 ug/ml after 18 hrs relative to basal level; assay type: functional; summary of the method: as §2
[16] = Induction of IL12p40 secretion in human CD161+ CD3+ NKT cells at 10 ug/ml after 18 hrs relative to basal level; assay type: functional; summary of the method: as §2
Mus musculus [17] = assay: Induction of GM-CSF secretion in BALB/c mouse serum at 2 ug, iv after 2 hrs relative to control; assay type: functional; summary of the method: as §1
[18] = Induction of MIPalpha secretion in human CD161+ CD3+ NKT cells at 10 ug/ml after 18 hrs relative to basal level; assay type: functional; summary of the method: as §2
Mus musculus [19] = assay: Induction of IL10 secretion in BALB/c mouse serum at 2 ug, iv after 18 hrs relative to control; assay type: functional; summary of the method: as §1
[20] = Induction of MCP1 secretion in human CD161+ CD3+ NKT cells at 10 ug/ml after 18 hrs relative to basal level; assay type: functional; summary of the method: as §2
Mus musculus [21] = assay: Induction of KC secretion in BALB/c mouse serum at 2 ug, iv after 2 hrs relative to control; assay type: functional; summary of the method: as §1
Mus musculus [22] = assay: Induction of MCP1 secretion in BALB/c mouse serum at 2 ug, iv after 2 hrs relative to control; assay type: functional; summary of the method: as §1
[23] = Induction of IL10 secretion in human CD161+ CD3+ NKT cells at 10 ug/ml after 18 hrs relative to basal level; assay type: functional; summary of the method: as §2
[24] = Induction of GM-CSF secretion in human CD161+ CD3+ NKT cells at 10 ug/ml after 18 hrs relative to basal level; assay type: functional; summary of the method: as §2
TC1 = assay: Antitumor activity in TC1 cells xenografted C57BL/6 mouse assessed as suppression of tumor growth at 2 ug, iv; assay type: functional, cell-based
Summary of the method: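 C57BL/6 mice (n = 5/group) were inoculated i.v. with TC-1 lung cancer cells. They were then treated i.v. with 2 μg glycolipid per mouse, or 100 μl of 1% DMSO, twice weekly for 4 weeks. Kaplan–Meier survival and body weight were followed, with tumor-free mice as an additional control.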

[25] = Induction of IL3 secretion in human CD161+ CD3+ NKT cells at 10 ug/ml after 18 hrs relative to basal level; assay type: functional; summary of the method: as §2
[26] = Induction of IL8 secretion in human CD161+ CD3+ NKT cells at 10 ug/ml after 18 hrs relative to basal level; assay type: functional; summary of the method: as §2
Mus musculus [27] = assay: Induction of IL1-beta secretion in BALB/c mouse serum at 2 ug, iv after 18 hrs relative to control; assay type: functional; summary of the method: as §1
Mus musculus [28] = assay: Induction of RANTES secretion in BALB/c mouse serum at 2 ug, iv after 2 hrs relative to control; assay type: functional; summary of the method: as §1
Mus musculus [29] = assay: Induction of IL4 secretion in BALB/c mouse serum at 2 ug, iv after 2 hrs relative to control; assay type: functional; summary of the method: as §1
Mus musculus [30] = assay: Induction of IFN-gamma secretion in BALB/c mouse serum at 2 ug, iv after 18 hrs relative to control; assay type: functional; summary of the method: as §1
Mus musculus [31] = assay: Induction of TNFalpha secretion in BALB/c mouse serum at 2 ug, iv after 18 hrs relative to control; assay type: functional; summary of the method: as §1
Mus musculus [32] = assay: Induction of IL13 secretion in BALB/c mouse serum at 2 ug, iv after 2 hrs relative to control; assay type: functional; summary of the method: as §1
Mus musculus [33] = assay: Induction of IL12p70 secretion in BALB/c mouse serum at 2 ug, iv after 18 hrs relative to control; assay type: functional; summary of the method: as §1
dendritic [34] = assay: Activation of TCR in human immature dendritic cells assessed as increase in CD3epsilon phosphorylation; assay type: cell-based
Summary of the method: (§3)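 Human HeLa, HeLa-CD1d or autologous immature DCs were loaded with glycolipid at 10 μg/ml, or DMSO, for 2 h. Then 3 × 10^5 naïve CD161+/CD3+ NKT cells were added; these were bead-isolated and kept in 100 units/ml IL-2. After 5–10 min the cells were washed and lysed at 4°C. Phospho-CD3ε, ERK1/2 (Thr-185/Tyr-187) and CREB (Ser-133) were read by Luminex bead assay as median fluorescence normalized to total protein, expressed as fold over 1% DMSO.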

HeLa [35] = assay: Activation of TCR in human HeLa cells overexpressing CD1d assessed as increase in CREB phosphorylation; assay type: cell-based; summary of the method: as §3
dendritic [36] = assay: Activation of TCR in human immature dendritic cells assessed as increase in ERK1/2 phosphorylation; assay type: cell-based; summary of the method: as §3
dendritic [37] = assay: Activation of TCR in human immature dendritic cells assessed as increase in CREB phosphorylation; assay type: cell-based; summary of the method: as §3
HeLa [38] = assay: Activation of TCR in human HeLa cells overexpressing CD1d assessed as increase in ERK1/2 phosphorylation; assay type: cell-based; summary of the method: as §3
HeLa [39] = assay: Activation of TCR in human HeLa cells overexpressing CD1d assessed as increase in CD3epsilon phosphorylation; assay type: cell-based; summary of the method: as §3

Structure (SMILES)	Activity [2]	Activity [3]	Activity [5]	Activity [6]	Activity [7]	Activity [10]	Activity [11]	Activity [12]	Activity [15]	Activity [16]	Activity [18]	Activity [20]	Activity [23]	Activity [24]	Activity [25]	Activity [26]	further results
CCCCCCCCCCCCCCCCCCCCCCCCCC(=O)N[C@@H](CO[C@H]1O[C@H](C(=O)O)[C@H](O)[C@H](O)[C@H]1O)[C@H](O)[C@H](O)CCCCCCCCCCCCCC	3.4	1	1.6	1.1	1.7	1.5	2.7	2.3	1.7	1.8	3.3	1.2	0.7	2	1.3	1.4	Activity (Mus musculus [1]): 21.5; Activity (Mus musculus [4]): 10.4; Activity (4T1): Active; Activity (Mus musculus [8]): 1.8; Activity (Mus musculus [9]): 4.9; Activity (Mus musculus [13]): 4.4; Activity (Mus musculus [14]): Active; Activity (Mus musculus [17]): 37.6; Activity (Mus musculus [19]): 1.5; Activity (Mus musculus [21]): 16.1; Activity (Mus musculus [22]): 8; Activity (TC1): Active; Activity (Mus musculus [27]): 4.8; Activity (Mus musculus [28]): 2.8; Activity (Mus musculus [29]): 21.2; Activity (Mus musculus [30]): 27.5; Activity (Mus musculus [31]): 8.7; Activity (Mus musculus [32]): 1.7; Activity (Mus musculus [33]): 1.4
CCCCCCCCCCCCCCCCCCCCCCCCCC(=O)N[C@@H](CO[C@H]1O[C@H](CO)[C@H](O)[C@H](O)[C@H]1O)[C@H](O)[C@H](O)CCCCC	1.9	1.8	1.8	1.8	2.1	2.7	1	1.5	2.2	1.4	2.7	1.3	1.5	4.7	1.4	1.6	Activity (dendritic [34]): 12; Activity (HeLa [35]): 20; Activity (dendritic [36]): 18.6; Activity (dendritic [37]): 49; Activity (HeLa [38]): 3.3; Activity (HeLa [39]): 5.9
